Assays:
[1] = Lethal dose in mice (LD50) following i.p. dosing; type: toxicity, organism-based; details: mouse, in vivo, ip
In short: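 Acute toxicity tested in mice by the intraperitoneal route. LD50 is the dose killing 50% of treated mice, computed by Finney probit analysis; values are approximate.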

Rattus norvegicus [2] = assay: Antagonistic activity against apomorphine-induced stereotypy in rats, by administering perorally at a dose of 50 mg/kg; type: functional; details: route oral
In short: (§1)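 Male rats fasted overnight and given oral doses in arabic gum suspension (10 mL/kg) 1 h, or 1 and 5 h, before challenge. Apomorphine 3 mg/kg iv, with stereotypy observed 20 min later. ED50 is the dose inhibiting stereotypy in 50% of rats, per Janssen's method. Parenthetical entries give the maximal dose and percent activity.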

Mus musculus [3] = assay: Inhibition of amphetamine-induced hypermobility in mice following p.o. administration.; type: functional; details: po
In short: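 Compounds were given orally to male mice (gum arabic suspension, 10 mL/kg, fasted) in groups of five. Amphetamine 4 mg/kg ip followed 30 min later. After another 10 min, motility was recorded for 15 min with a photocell actophotometer. ED50, by probit analysis, is the dose giving 50% reduction against controls.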

Mus musculus [4] = assay: Inhibition of spontaneous motor activity in mice, by administering perorally; type: functional; details: po
In short: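 Mice in groups of five were dosed orally with gum arabic suspensions at 10 mL/kg after an overnight fast, with a vehicle control group. Locomotion was counted for 10 min in a photocell activity cage, in at least two groups per dose. ED50, by probit analysis, is the dose giving 50% inhibition against controls.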

Rattus norvegicus [5] = assay: Activity to evoke catalepsy in rats, by administering perorally at a dose of 50 mg/kg; type: functional; details: route oral
In short: (§2)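 Rats fasted overnight and given oral doses in arabic gum suspension (10 mL/kg), 1 h before screening or 1 and 5 h before profile testing. Forelegs placed on a horizontal bar 7 cm high, three times at 5-min intervals. Immobility of at least 15 s counts as catalepsy. ED50 is the dose giving catalepsy in 50% of rats, by probit analysis. Parenthetical entries give the maximal dose and percent activity.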

Rattus norvegicus [6] = assay: Activity to evoke catalepsy in rats, by administering perorally at a dose of 150 mg/kg; type: functional; details: route oral; in short: as §2
Rattus norvegicus [7] = assay: Antagonistic activity against apomorphine-induced stereotypy in rats, by administering perorally at a dose of 150 mg/kg; type: functional; details: route oral; in short: as §1
Mus musculus [8] = assay: Antagonistic activity against amphetamine-induced Hypermobility in mice, by administering perorally at a dose of 20 mg/kg; type: functional; details: route oral
In short: (§3)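 Male mice in groups of five, fasted overnight, given oral drug in arabic gum suspension (10 mL/kg) 1 or 5 h ahead. Amphetamine 4 mg/kg ip given 30 min after drug. Ten minutes later locomotion is recorded for 15 min in a photocell actophotometer. ED50 is 50% reduction versus control hypermotility, by probit analysis. Parenthetical entries give the maximal dose and percent activity.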

Rattus norvegicus [9] = assay: Antagonistic activity against apomorphine-induced stereotypy in rats, by administering perorally at a dose of 20 mg/kg; type: functional; details: route oral; in short: as §1
Mus musculus [10] = assay: Inhibition of spontaneous motor activity in mice, by administering perorally at a dose of 20 mg/kg; type: functional; details: route oral
In short: (§4)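 Mice fasted overnight, then dosed orally with compound (weighed as base) suspended in arabic gum, 10 mL/kg, with vehicle controls; 1 h pretreatment for screening tests, 1 or 5 h for others. Groups of five; locomotor activity counted 10 min in photocell activity cage, at least two groups per dose. ED50 = dose giving 50% inhibition versus controls, by probit analysis.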

Rattus norvegicus [11] = assay: Activity to evoke catalepsy in rats, by administering perorally at a dose of 20 mg/kg; type: functional; details: route oral, read-out: Inhibition; in short: as §2
Rattus norvegicus [12] = assay: Antagonistic activity against apomorphine-induced stereotypy in rats, by administering perorally; type: functional; details: po; in short: as §1
Rattus norvegicus [13] = assay: Activity to evoke catalepsy in rats, by administering perorally; type: functional; details: po; in short: as §2
Rattus norvegicus [14] = assay: Activity to evoke catalepsy in rats, by administering perorally at a dose of 70 mg/kg; type: functional; details: route oral; in short: as §2
Mus musculus [15] = assay: Inhibition of spontaneous motor activity in mice, by administering perorally at a dose of 70 mg/kg; type: functional; details: route oral; in short: as §4
Mus musculus [16] = assay: Antagonistic activity against amphetamine-induced Hypermobility in mice, by administering perorally at a dose of 70 mg/kg; type: functional; details: route oral; in short: as §3
Rattus norvegicus [17] = assay: Antagonistic activity against apomorphine-induced stereotypy in rats, by administering perorally at a dose of 100 mg/kg; type: functional; details: route oral; in short: as §1
Rattus norvegicus [18] = assay: Activity to evoke catalepsy in rats, by administering perorally at a dose of 100 mg/kg; type: functional; details: route oral, read-out: Inhibition; in short: as §2
Mus musculus [19] = assay: Antagonistic activity against amphetamine-induced Hypermobility in mice, by administering perorally at a dose of 100 mg/kg; type: functional; details: route oral; in short: as §3
Mus musculus [20] = assay: Inhibition of spontaneous motor activity in mice, by administering perorally at a dose of 100 mg/kg; type: functional; details: route oral; in short: as §4

SMILES: COc1cccc(N2CCN(CCc3oc(O)nc3-c3ccc(F)cc3)CC2)c1
- LD50 [1]: 500 mg/kg
- inhibition in vivo at 50 mg/kg (Rattus norvegicus [2]): 0%
- ED50 (Mus musculus [3]): 7.6 mg/kg
- ED50 (Mus musculus [4]): 10.8 mg/kg
- inhibition in vivo at 50 mg/kg (Rattus norvegicus [5]): 30%

SMILES: O=C(c1ccccc1)n1c(-c2ccc(F)cc2)c(CCN2CCN(c3ccccc3)CC2)oc1=O
- inhibition in vivo at 150 mg/kg (Rattus norvegicus [6]): 0%
- LD50 [1]: 750 mg/kg
- ED50 (Mus musculus [3]): 9.3 mg/kg
- inhibition in vivo at 150 mg/kg (Rattus norvegicus [7]): 40%
- ED50 (Mus musculus [4]): 4 mg/kg

SMILES: Oc1nc(-c2ccc(F)cc2)c(CCN2CCN(c3cc(Cl)c(Cl)cc3Cl)CC2)o1
- inhibition in vivo at 20 mg/kg (Mus musculus [8]): 0%
- LD50 [1]: 750 mg/kg
- inhibition in vivo at 20 mg/kg (Rattus norvegicus [9]): 0%
- inhibition in vivo at 20 mg/kg (Mus musculus [10]): 0%
- percent of rats showing catalepsy at 20 mg/kg (Rattus norvegicus [11]): 0%

SMILES: Oc1nc(-c2ccc(F)cc2)c(CCN2CCN(c3cccc(Cl)c3Cl)CC2)o1
- inhibition in vivo at 20 mg/kg (Mus musculus [8]): 69%
- LD50 [1]: 90 mg/kg
- inhibition in vivo at 20 mg/kg (Rattus norvegicus [9]): 0%
- percent of rats showing catalepsy at 20 mg/kg (Rattus norvegicus [11]): 0%
- ED50 (Mus musculus [4]): 12.5 mg/kg

SMILES: Oc1nc(-c2ccccc2)c(CCN2CCN(c3ccccc3)CC2)o1
- ED50 (Rattus norvegicus [12]): 200 mg/kg
- ED50 (Rattus norvegicus [13]): 63 mg/kg
- LD50 [1]: > 1000 mg/kg
- ED50 (Mus musculus [3]): 51 mg/kg
- ED50 (Mus musculus [4]): 60 mg/kg

SMILES: CC(=O)n1c(-c2ccc(F)cc2)c(CCN2CCN(c3ccccc3)CC2)oc1=O
- ED50 (Rattus norvegicus [12]): 44 mg/kg
- ED50 (Rattus norvegicus [13]): 30.5 mg/kg
- LD50 [1]: 350 mg/kg
- ED50 (Mus musculus [3]): 4.7 mg/kg
- ED50 (Mus musculus [4]): 2.7 mg/kg

SMILES: Oc1nc(-c2ccc(Cl)cc2)c(CCN2CCN(c3ccccn3)CC2)o1
- ED50 (Rattus norvegicus [13]): 47 mg/kg
- LD50 [1]: 375 mg/kg
- inhibition in vivo at 50 mg/kg (Rattus norvegicus [2]): 0%
- ED50 (Mus musculus [3]): 14.3 mg/kg
- ED50 (Mus musculus [4]): 14.1 mg/kg

SMILES: COc1ccc(-c2nc(O)oc2CCN2CCN(c3ccccc3)CC2)cc1
- ED50 (Rattus norvegicus [12]): 47 mg/kg
- inhibition in vivo at 70 mg/kg (Rattus norvegicus [14]): 0%
- inhibition in vivo at 70 mg/kg (Mus musculus [15]): 26%
- LD50 [1]: 350 mg/kg
- inhibition in vivo at 70 mg/kg (Mus musculus [16]): 27%

SMILES: Oc1nc(-c2ccc(F)cc2)c(CCN2CCN(c3cccc(C(F)(F)F)c3)CC2)o1
- inhibition in vivo at 100 mg/kg (Rattus norvegicus [17]): 0%
- percent of rats showing catalepsy at 100 mg/kg (Rattus norvegicus [18]): 0%
- LD50 [1]: > 1000 mg/kg
- ED50 (Mus musculus [3]): 11.6 mg/kg
- ED50 (Mus musculus [4]): 16.9 mg/kg

SMILES: COc1ccccc1N1CCN(CCc2oc(=O)n(C(C)=O)c2-c2ccc(F)cc2)CC1
- ED50 (Rattus norvegicus [12]): 14.5 mg/kg
- ED50 (Rattus norvegicus [13]): 30 mg/kg
- LD50 [1]: 190 mg/kg
- ED50 (Mus musculus [3]): 3.5 mg/kg
- ED50 (Mus musculus [4]): 4.3 mg/kg

SMILES: Oc1nc(-c2ccc(Cl)cc2)c(CN2CCN(c3ccccc3)CC2)o1
- inhibition in vivo at 100 mg/kg (Rattus norvegicus [17]): 0%
- inhibition in vivo at 100 mg/kg (Mus musculus [19]): 0%
- percent of rats showing catalepsy at 100 mg/kg (Rattus norvegicus [18]): 0%
- LD50 [1]: > 1000 mg/kg
- inhibition in vivo at 100 mg/kg (Mus musculus [20]): 15%

SMILES: CC(=O)n1c(-c2ccc(F)cc2)c(CCN2CCN(c3cc(Cl)cc(Cl)c3)CC2)oc1=O
- inhibition in vivo at 100 mg/kg (Rattus norvegicus [17]): 10%
- percent of rats showing catalepsy at 100 mg/kg (Rattus norvegicus [18]): 0%
- LD50 [1]: 1000 mg/kg
- ED50 (Mus musculus [3]): 2.7 mg/kg
- ED50 (Mus musculus [4]): 4.5 mg/kg

SMILES: Oc1nc(-c2ccc(F)cc2)c(CCN2CCN(c3cc(Br)cc(Br)c3)CC2)o1
- inhibition in vivo at 100 mg/kg (Rattus norvegicus [17]): 0%
- percent of rats showing catalepsy at 100 mg/kg (Rattus norvegicus [18]): 0%
- LD50 [1]: 1000 mg/kg
- ED50 (Mus musculus [3]): 5.4 mg/kg
- ED50 (Mus musculus [4]): 15 mg/kg

SMILES: Cn1c(-c2ccc(F)cc2)c(CCN2CCN(c3ccccc3)CC2)oc1=O
- ED50 (Rattus norvegicus [12]): 112 mg/kg
- percent of rats showing catalepsy at 100 mg/kg (Rattus norvegicus [18]): 0%
- LD50 [1]: 750 mg/kg
- ED50 (Mus musculus [3]): 21 mg/kg
- ED50 (Mus musculus [4]): 19.5 mg/kg

SMILES: Oc1nc(-c2ccc(F)cc2)c(CCN2CCN(c3ccc(Cl)c(Cl)c3)CC2)o1
- inhibition in vivo at 100 mg/kg (Rattus norvegicus [17]): 0%
- inhibition in vivo at 100 mg/kg (Mus musculus [19]): 62%
- percent of rats showing catalepsy at 100 mg/kg (Rattus norvegicus [18]): 0%
- LD50 [1]: 1000 mg/kg
- inhibition in vivo at 100 mg/kg (Mus musculus [20]): 21%

SMILES: Oc1nc(-c2ccc(F)cc2)c(CCN2CCN(c3ccc(Cl)c(Cl)c3Cl)CC2)o1
- inhibition in vivo at 20 mg/kg (Mus musculus [8]): 0%
- LD50 [1]: 750 mg/kg
- inhibition in vivo at 20 mg/kg (Rattus norvegicus [9]): 0%
- inhibition in vivo at 20 mg/kg (Mus musculus [10]): 0%
- percent of rats showing catalepsy at 20 mg/kg (Rattus norvegicus [11]): 0%
